High-throughput results from PubChem.
RGS4 pot – potentiators or activators of RGS4 | HEK293 M3R/inducible RGS4, carbachol calcium flux Fluo4; active compounds read low | B-score at 10 µM | hit rate 0.92% among 310,000 | AID 463111;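 active = B-score of the integrated calcium signal more than 4 SD below the library mean, with starting fluorescence not abnormally high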;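 note: negative B-score means reduced calcium response which marks RGS4 activation or potentiation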
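test system = M3R-expressing HEK293 line, RGS4 induced by doxycycline | probe or stimulus = carbachol at ECmax as muscarinic agonist stimulus | timing = dye loading 30 min 37 °C, buffer rest 30 min RT | signal = calcium dye Fluo4 fluorescence | evaluation = B score from integrated fluorescence ratio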
MrgX1 antagonist – antagonists of human MrgX1 receptor. B-score at 10 µM. MRGX1-HEK293 calcium flux, Fluo-4, BAM8-22 antagonism; active compounds read low. hit rate 1.3% among 310,000. Q96LB2;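 active = calcium-response B-score plate-corrected more than 3 library SD below zero, starting fluorescence within 5 deviations, no agonist response on first addition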;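 note: peak minus trough fluorescence over baseline after final BAM8-22 challenge near maximal dose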
Target sequence (Q96LB2 whole entry, looked up): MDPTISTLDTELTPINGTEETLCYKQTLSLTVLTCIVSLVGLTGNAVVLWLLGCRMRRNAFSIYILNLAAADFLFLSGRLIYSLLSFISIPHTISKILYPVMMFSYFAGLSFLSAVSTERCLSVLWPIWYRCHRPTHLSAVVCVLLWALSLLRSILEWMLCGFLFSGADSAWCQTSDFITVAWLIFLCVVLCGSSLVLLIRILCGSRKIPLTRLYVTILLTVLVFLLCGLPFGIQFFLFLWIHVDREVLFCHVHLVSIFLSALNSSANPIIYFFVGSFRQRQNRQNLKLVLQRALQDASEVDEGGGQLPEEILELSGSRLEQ
MrgX1 PAM – human MrgX1 positive allosteric modulation, primary screen; MrgX1-HEK293, Fluo-4 calcium flux, FDSS; active compounds read high; Q96LB2; AID 588675; B-score at 10 µM; hit rate 0.63% among 310,000;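 active = plate-corrected calcium response at least 3 library SD above typical, normal starting fluorescence, not activating the receptor alone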;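 note: compound read alongside a low EC10 to EC30 dose of BAM8-22 agonist; peak minus trough fluorescence over baseline measured at the second addition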
RGS4 inh – human RGS4 inhibition; HEK293 M3R/RGS4 inducible, Fluo-4 calcium flux; active compounds read high; triggered by carbachol at its EC20; B-score at 10 µM; hit rate 0.45% among 310,000; AID 463165;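 active = B-score, a plate-corrected calcium signal, over three deviations above library mean, with baseline fluorescence within five deviations of library mean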;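 note: RGS4 expression induced by doxycycline in cells with stable M3 receptor; B-score is computed from the integrated fluorescence ratio over baseline after carbachol; higher B-score means a larger calcium signal and so more RGS4 inhibition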
Target sequence (P49798 whole entry, looked up): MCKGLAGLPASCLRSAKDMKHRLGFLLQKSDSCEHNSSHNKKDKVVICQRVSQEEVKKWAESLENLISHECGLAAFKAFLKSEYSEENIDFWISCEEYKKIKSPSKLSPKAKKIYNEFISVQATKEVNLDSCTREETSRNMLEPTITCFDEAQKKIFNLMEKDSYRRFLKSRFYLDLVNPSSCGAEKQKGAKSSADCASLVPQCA
MrgX1 agonist – human MrgX1 receptor agonism, primary screen. Q96LB2. MrgX1-HEK293 cells, Fluo-4 calcium fluorescence, agonist mode; active compounds read high. B-score at 10 µM. hit rate 0.44% among 310,000. AID 588627;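 active = calcium response B-score plate-corrected fluorescence ratio at least 3 library SD, with starting fluorescence B-score inside 5 SD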
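Test system: HEK293 cells stably expressing human MrgX1 receptor; Input: fifteen thousand cells per well; Dosing: compound delivered in addition one of three; Schedule: overnight seeding, then 1 h dark dye loading; Technique: Fluo-4 NW calcium fluorescence; Measure: B-scored fluorescence response ratio; Controls: positive and negative controls per plate.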
MrgX1 ant reconf – confirmation of human MrgX1 receptor antagonists; shares compounds with MrgX1 antagonist; MrgX1-HEK293, BAM8-22 calcium flux, Fluo-4; active compounds read low; remaining BAM8-22 calcium response % of control (active compounds read low), % at 10 µM; hit rate 19% among 2,300;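 active = remaining agonist calcium response no higher than 100% minus 3 SD of agonist-only control wells, with starting fluorescence near control levels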;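 note: agonist BAM8-22 given at a near maximal EC90 to ECmax level; peak minus minimum fluorescence divided by baseline after agonist addition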
HEK293 Ca flux – MrgX1 antagonist counter-screen hit in parental HEK293 cells; shares compounds with MrgX1 antagonist; Fluo-4 calcium fluorescence, FDSS; fluorescence ratio F(max-min)/F0 at 10 µM; hit rate 2% among 4,000;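 active = duplicate-averaged calcium fluorescence ratio at least three times the standard deviation of buffer wells, a nonspecific response in parental cells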
HEK293 Ca counter – activity in parental HEK293 cells without MrgX1. fluorescence ratio F(max-min)/F0 at 10 µM. hit rate 0.4% among 4,000. parental HEK293 calcium flux, Fluo-4 fluorescence ratio; active compounds read high. shares compounds with MrgX1 antagonist. AID 624114;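 active = calcium fluorescence ratio, averaged over duplicates, at least 3 SD of the buffer-well ratio, meaning a nonspecific response in receptor-free cells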;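 note: untransfected parental HEK293 lacking MrgX1 used as counterscreen for MrgX1 allosteric activators; fluorescence change taken during the second addition on a kinetic imager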
HEK293 Ca cntr2 – MrgX1 activator counter-screen hit in parental HEK293 cells; hit rate 8.7% among 4,000; fluorescence ratio F(max-min)/F0 at 10 µM; Fluo-4 calcium fluorescence (FDSS); active compounds read high; shares compounds with MrgX1 antagonist;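 active = calcium fluorescence ratio at least three times the spread of buffer wells, meaning a non-specific response in parental cells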
* marks the source's active call; other numbers are inactive results; i = inactive; / = no result shown. Shown are actives, neighbours in structure and some others; about 3.5% of the full set was active somewhere.

SMILES | RGS4 pot | MrgX1 antagonist | MrgX1 PAM | RGS4 inh | MrgX1 agonist | MrgX1 ant reconf | HEK293 Ca flux | HEK293 Ca counter | HEK293 Ca cntr2
COc1ccc(C2SCC(=O)N2Cc2ccccc2)cc1 (stereo unspecified) | i | i | i | i | i | / | / | / | /
CCOc1ccc2oc(=O)cc(CN3CCOCC3)c2c1 | i | -7.3* | i | i | i | i | i | i | i
COc1cccc(CNC(=O)N2CCN(S(=O)(=O)c3ccc(C)cc3)CC2)c1 | i | i | i | i | i | / | / | / | /
COC(=O)c1sc(-c2ccc(Cl)cc2)cc1NC(=O)CSCC(=O)O | i | i | i | i | i | / | / | / | /
COc1ccc(C(CNc2ccc(S(=O)(=O)N3CCCC3)cc2[N+](=O)[O-])N2CCCC2)cc1 (stereo unspecified) | i | i | i | i | i | / | / | / | /
CC(C)NC(=S)N1CCN(Cc2ccc3c(c2)OCO3)CC1 | i | i | i | i | i | / | / | / | /
O=C1c2ccccc2NC(c2cccnc2)N1c1ccccc1F (stereo unspecified) | i | i | i | i | i | / | / | / | /
CC(C(=O)O)N1C(=O)C2C3c4ccccc4C(c4ccccc43)[C@@H]2C1=O (stereo partly specified) | i | i | i | i | i | / | / | / | /
COc1cccc(OC2OC3COC(C)(C)OC3C(O)C2NC(C)=O)c1 (stereo unspecified) | i | i | i | i | i | / | / | / | /
Cn1c(=O)oc2cc(S(=O)(=O)N3CCCC(C(=O)NCCN4CCOCC4)C3)ccc21 (stereo unspecified) | / | -4.6* | i | / | i | i | i | i | i
C=CCn1c(SCc2nc3cc(C(=O)OC)ccc3c(=O)[nH]2)nc2sc(CC)cc2c1=O | i | -4.8* | i | i | i | i | i | i | i
CCN1CCc2nc(NC(=O)C(c3ccccc3)c3ccccc3)sc2C1 | i | -5.8* | i | i | i | i | i | i | i
O=C(CCc1nc(-c2ccccc2)c(-c2ccccc2)o1)OCc1ccc(Cl)cc1 | i | i | i | i | i | / | / | / | /
Cc1cccc(NS(=O)(=O)c2cc(C(=O)OCC(=O)Nc3cc(C)on3)ccc2C)c1 | i | -5* | i | i | i | i | i | i | i
O=C(CNC(=S)NC(=O)c1ccc(F)cc1)c1ccccc1 | i | -4.7* | i | i | i | i | i | i | i
Cc1ccc(NC(=O)c2ccc3ncsc3c2)cc1S(=O)(=O)N(C)C | i | -5.4* | i | i | i | i | i | i | i
CC(C)[C@H](NC(=O)c1ccc(C(C)(C)C)cc1)C(=O)Nc1nnc(C2CC2)s1 | i | i | i | i | i | / | / | / | /
Cc1nnnn1/C(=C\c1ccccc1)C(=O)OCC(=O)NC(C)(C)C | i | i | i | i | i | / | / | / | /
CCCN(Cc1ccc(N(C)C)cc1)CC1CC1 | i | i | i | i | i | / | / | / | /
COCCN(C(=O)COC(=O)Cc1ccc(Cl)cc1Cl)c1c(N)n(Cc2ccccc2)c(=O)[nH]c1=O | i | i | i | i | i | / | / | / | /
Cc1ccc(-c2csc(N(CC3CCCO3)C(=O)c3ccco3)n2)cc1 (stereo unspecified) | i | -4.7* | i | i | i | i | i | i | i
CCCn1c(/N=C/c2ccccc2O)nc2ccccc21 | i | i | i | i | i | / | / | / | /
CCOc1ccc(S(=O)(=O)NNS(=O)(=O)c2ccc(C)cc2C)cc1 | i | i | i | i | i | / | / | / | /
Cc1cc(C(=O)CSc2nc3ccccc3[nH]2)c(C)n1CC1CCCO1 (stereo unspecified) | i | -8.1* | i | i | i | 9.7%* | i | i | i
CC1Cc2cc(-c3csc(NC(=O)Cc4cccs4)n3)ccc2N1S(C)(=O)=O (stereo unspecified) | i | -4.8* | i | i | i | 50%* | i | i | i
SMILES | RGS4 pot | MrgX1 antagonist | MrgX1 PAM | RGS4 inh | MrgX1 agonist | MrgX1 ant reconf | HEK293 Ca flux | HEK293 Ca counter | HEK293 Ca cntr2
COc1cccc(CN(C(=O)c2ccco2)C2CCS(=O)(=O)C2)c1 (stereo unspecified) | i | -4.8* | i | i | i | i | i | i | i
Cc1ccc(NC(=O)C2C3C=CC4(O3)C2C(=O)N(CCCN2CCCC(C)C2)C4C(=O)NC2CCCCC2)cc1 (stereo unspecified) | i | i | i | i | i | / | / | / | /
N#CCCN(Cc1ccccc1)C(=O)Nc1ccccc1 | i | i | i | i | i | / | / | / | /
CC(Oc1ccccc1Cl)c1nnc(N)s1 (stereo unspecified) | i | -7.8* | i | i | i | i | i | i | i
CS(=O)(=O)c1ccc(CNC(=O)C2(C(F)(F)F)C/C(=C/CCO)CCCO2)cc1 (stereo unspecified) | i | -4.8* | i | i | i | i | i | i | i
Cc1nc2ccccc2c(=O)n1-c1cccc(NC(=O)c2cccs2)c1 | i | i | i | i | i | / | / | / | /
Cc1cccc(C)c1NC(=S)NCCSc1ccc(Cl)cc1 | i | i | i | i | i | / | / | / | /
O=C(Nc1ccc(S(=O)(=O)Nc2ccccc2)cc1)c1ccc(CN2CCOCC2)cc1 | i | -4.6* | i | i | i | 79%* | i | i | i
C=CCNC(=O)CSc1nc2sccc2c(=O)n1-c1ccccc1 | i | -5.1* | i | i | i | i | i | i | i
Cc1c(C(=O)N(C)C)c2cc(Cl)ccc2n1O | i | -5* | i | i | i | i | i | i | i
O=C1Cc2ccccc2Sc2cc(OCCCN3CCCCC3)ccc21 | i | i | i | i | i | / | / | / | /
Cc1c(CC(=O)O)c(=O)oc2cc3c(cc12)CCC(C)(C)O3 | i | i | i | i | i | / | / | / | /
O=C(Nc1nnc(C2CC2)s1)c1ccc(Cl)c(S(=O)(=O)N2CCc3ccccc3C2)c1 | i | -6.4* | i | i | i | 63%* | i | i | i
O=c1cc(-c2ccc(Cl)cc2)oc(=O)[nH]1 | i | i | i | i | i | / | / | / | /
Cc1ccc(SCc2[nH]nc3c2C2(CCSCC2)C(C#N)=C(N)O3)cc1 | i | i | i | i | i | / | / | / | /
CC(C)NC(=O)CC1Nc2c3ccccc3nc(=S)n2C1=O (stereo unspecified) | i | -5.3* | i | i | i | i | i | i | i
CCOC(=O)c1ccc(NC(=S)NCCc2ccccc2F)cc1 | i | -6.2* | i | i | i | 67%* | i | i | i
